The source made the active and inactive calls. The rule behind the calls is not given here.
Tests used:
[1] = system: Nucleic Acid; test: Binding affinity to ICB2 site of topoisomerase 2alpha cognate sequence ATCGAT at 1 uM after 30 mins by DNase I footprinting assay; assay type: nucleic-acid assay
Outline: (§1)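 DNase I footprinting on a PCR-made radiolabeled 131-bp fragment. The fragment was incubated 30 min at room temperature with drug in TN buffer (10 mM Tris, 10 mM NaCl, pH 7). It was then cleaved 3 min with 0.02 U DNase I in buffer containing Mg2+/Mn2+ (pH 8.0) and stopped on dry ice. Products were resolved on a denaturing 10% polyacrylamide urea gel.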

[2] = system: Nucleic Acid; test: Binding affinity to ICB2 site of topoisomerase 2alpha cognate sequence ATCGAT at 2 uM after 30 mins by DNase I footprinting assay; assay type: nucleic-acid assay; outline: as §1
[3] = system: Nucleic Acid; test: Binding affinity to biotinylated ICB2 site of topoisomerase 2alpha cognate sequence ATCGAT by surface plasmon resonance assay; assay type: nucleic-acid assay
Outline: (§2)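 SPR at 25 °C with biotinylated DNA hairpins immobilized on a chip, in cacodylic acid buffer pH 6.25 with 0.1 M NaCl. Compound injected at a range of concentrations (up to 4 µM) at 25 µL/min with 400 s dissociation; surface regenerated with glycine pH 2.5. Keq derived from steady-state fits.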

[4] = system: Nucleic Acid; test: Binding affinity to ICB2 site of topoisomerase 2alpha cognate sequence TACGAT assessed as change in melting temperature at 3 uM by thermal denaturation; assay type: nucleic-acid assay
Outline: (§3)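 Thermal melting by UV spectrophotometry: DNA hairpin 1 µM with compound 3 µM in PO40 buffer (10 mM phosphate, 12.5 mM Na+, 1 mM EDTA, pH 6.2). ΔTm taken as the difference in Tm between ligand-bound and free DNA.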

[5] = system: Nucleic Acid; test: Binding affinity to ICB2 site of topoisomerase 2alpha cognate sequence ATCGAT assessed as change in melting temperature at 3 uM by thermal denaturation; assay type: nucleic-acid assay; outline: as §3
[6] = system: B16; test: Cytotoxicity against mouse B16 cells after 72 hrs by MTT assay; assay type: cell-based; details: B16, 72 h
Outline: (§4)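 Cells exposed to a compound concentration gradient for 72 h, then MTT added and developed 4 h. Absorbance read; IC50 taken as the concentration giving 50% growth inhibition versus untreated control.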

[7] = system: NIH3T3; test: Inhibition of topoisomerase 2alpha expression in mouse NIH/3T3 cells up to 80 uM after 4 to 24 hrs by Western blotting; assay type: functional, cell-based
Outline: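 NIH 3T3 cells held at confluence for 96 h, then treated with compound (40 and 80 µM) for 6 and 24 h. Nuclear extract (50 µg) immunoblotted with polyclonal topoIIα antibody (1:1000), detected by ECL. Lamin A/C used as loading control.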

[8] = system: Nucleic Acid; test: Binding affinity to ICB2 site of topoisomerase 2alpha cognate sequence ATCGAT at 6 molar equivalent concentration by circular dichroism spectra analysis; assay type: nucleic-acid assay
Outline: (§5)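 CD spectra recorded in a 1 mm cuvette with 2.4 nm bandpass, integration time set as a function of PMT high volts. PO45 buffer (10 mM phosphate, 50 mM Na+, 1 mM EDTA, pH 6.2); run in duplicate.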

[9] = system: Nucleic Acid; test: Binding affinity to ICB2 site of topoisomerase 2alpha cognate sequence ATCGAT by isothermal titration microcalorimetry; assay type: nucleic-acid assay
Outline: (§6)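 ITC at 25 °C in PO45 buffer. Compound (100 µM) titrated into 2 µM DNA as 50 injections every 240 s after a 300 s delay. A linear fit was subtracted from the integrated heats to remove non-specific heat, giving ΔH.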

[10] = system: Nucleic Acid; test: Binding affinity to ICB2 site of topoisomerase 2alpha non-cognate AAATTT assessed as change in melting temperature at 3 uM by thermal denaturation; assay type: nucleic-acid assay; outline: as §3
[11] = system: Nucleic Acid; test: Binding affinity to ICB2 site of topoisomerase 2alpha non-cognate AAATTT by isothermal titration microcalorimetry; assay type: nucleic-acid assay; outline: as §6
[12] = system: Nucleic Acid; test: Binding affinity to ICB2 site of topoisomerase 2alpha cognate sequence TACGAT by isothermal titration microcalorimetry; assay type: nucleic-acid assay; outline: as §6
[13] = system: Nucleic Acid; test: Inhibition of nuclear factor Y binding to ICB2 site of topoisomerase 2alpha cognate sequence TACGAT in mouse NIH/3T3 cells at > 3 uM treated after addition of probe by electrophoretic mobility shift assay; assay type: cell-based; details: NIH3T3
[14] = system: Nucleic Acid; test: Inhibition of nuclear factor Y binding to ICB2 site of topoisomerase 2alpha cognate sequence TACGAT in mouse NIH/3T3 cells at > 3 uM preincubated for 1 hr by electrophoretic mobility shift assay; assay type: cell-based; details: NIH3T3
[15] = system: Nucleic Acid; test: Binding affinity to ICB2 site of topoisomerase 2alpha cognate sequence TACGAT by circular dichroism spectra analysis; assay type: nucleic-acid assay; outline: as §5
[16] = system: Nucleic Acid; test: Binding affinity to biotin labeled ICB2 site of topoisomerase 2alpha non-cognate AAATTT by surface plasmon resonance assay; assay type: nucleic-acid assay; outline: as §2
[17] = system: L1210; test: Cytotoxicity against mouse L1210 cells after 72 hrs by MTT assay; assay type: cell-based; details: L1210, 72 h; outline: as §4

Row | Activity [1] | Activity [2] | Ke [3] [×10⁵ /M] | ΔTm [4] [°C] | ΔTm [5] [°C] | Activity [8] | Activity [9] | ΔTm [10] [°C] | Activity [11] | Activity [12] | Activity [15] | Ke [16] | Structure (SMILES) | IC50 [6] [µM] | Activity [7] | Activity [13] | Activity [14] | IC50 [17] [µM]
1 | inactive | Active |  |  |  |  |  |  |  |  |  |  | CN(C)CCCNC(=O)c1cc(NC(=O)c2nc(NC(=O)c3cc(NC=O)cn3C)cn2C)cn1C |  |  |  |  | 
2 | Active | Active | 5 | 3 | 6 | Active | Active | 4 | inactive | Active | Active | inactive | CN(C)CCCNC(=O)c1cc(NC(=O)c2nc(NC(=O)c3cc(NC=O)cn3CCOCCOCCn3cc(NC=O)cc3C(=O)Nc3cn(C)c(C(=O)Nc4cc(C(=O)NCCCN(C)C)n(C)c4)n3)cn2C)cn1C | > 100 | inactive | Active | Active | > 100

From ChEMBL document CHEMBL1250458, “Targeting the ICB2 site of the topoisomerase IIalpha promoter with a formamido-pyrrole-imidazole-pyrrole H-pin polyamide” (Bioorg Med Chem, 2010)
